The target in data set [1] is Matrix metalloproteinase-14 (Homo sapiens, UniProt P50281). Kind of data set: Inhibition of recombinant human MMP-14 using Mca-Lys-Pro-Leu-Gly-Leu-Dap(Dnp)-Ala-Arg-NH2 as substrate after 3 hrs by fluorometric assay. The method in brief: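 MMP-14 catalytic domain, final 1.0 nM, preincubated with inhibitor for 3 h at 25 °C in Tris 50 mM pH 7.5, NaCl 150 mM, CaCl2 10 mM, Brij-35 0.05%, DMSO 1%. Substrate final 2 µM. Fluorescence (ex 325/em 400 nm) read every 15 s for 20 min. Duplicates; IC50 from the vi/vo equation.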

The target in data set [2] is T1, Disintegrin and metalloproteinase domain-containing protein 10 (Homo sapiens, UniProt O14672).
T1 sequence (O14672 whole entry): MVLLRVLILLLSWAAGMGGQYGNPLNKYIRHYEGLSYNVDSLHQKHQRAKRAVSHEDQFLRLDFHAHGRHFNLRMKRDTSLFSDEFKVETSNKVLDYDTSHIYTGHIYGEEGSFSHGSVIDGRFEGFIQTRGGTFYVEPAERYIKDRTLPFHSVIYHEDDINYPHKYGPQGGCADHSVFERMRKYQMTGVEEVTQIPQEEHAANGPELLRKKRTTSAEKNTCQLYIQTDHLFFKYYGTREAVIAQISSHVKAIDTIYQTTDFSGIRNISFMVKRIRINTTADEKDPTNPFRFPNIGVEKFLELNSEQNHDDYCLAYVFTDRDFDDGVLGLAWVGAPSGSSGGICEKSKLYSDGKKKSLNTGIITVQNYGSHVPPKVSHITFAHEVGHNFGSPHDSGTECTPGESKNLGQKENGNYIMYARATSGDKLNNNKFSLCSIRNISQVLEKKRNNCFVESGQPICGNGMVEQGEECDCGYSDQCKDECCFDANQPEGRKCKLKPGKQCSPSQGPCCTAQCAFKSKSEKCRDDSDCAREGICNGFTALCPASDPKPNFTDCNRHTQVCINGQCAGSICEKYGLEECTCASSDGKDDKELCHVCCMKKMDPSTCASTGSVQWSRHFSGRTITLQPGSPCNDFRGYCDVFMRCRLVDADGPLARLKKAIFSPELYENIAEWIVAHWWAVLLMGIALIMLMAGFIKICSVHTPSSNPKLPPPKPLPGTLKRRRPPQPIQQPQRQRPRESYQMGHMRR
The data set is described as follows: Inhibition of recombinant human ADAM-10 using Mca-Lys-Pro-Leu-Gly-Leu-Dap(Dnp)-Ala-Arg-NH2 as substrate after 1 hr by fluorometric assay. Summed up: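 Recombinant human ADAM-10, final 20 nM, preincubated with inhibitor for 1 h at 37 °C in Tris 25 mM pH 9, ZnCl2 25 µM, Brij-35 0.005%. Substrate final 10 µM. Fluorescence (ex 325/em 400 nm) read every 15 s for 20 min. Duplicates; IC50 from vi/vo = 1/(1+[I]/IC50).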

Data set [3] deals with T2, Disintegrin and metalloproteinase domain-containing protein 17 (Homo sapiens, UniProt P78536). The data set is described as follows: Inhibition of recombinant human ADAM-17 using Mca-Lys-Pro-Leu-Gly-Leu-Dap(Dnp)-Ala-Arg-NH2 as substrate after 30 mins by fluorometric assay. Summed up:
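Recombinant human ADAM-17, final 5 nM, preincubated with inhibitor for 30 min at 37 °C in Tris 25 mM pH 9, ZnCl2 25 µM, Brij-35 0.005%. Substrate final 2 µM. Fluorescence (ex 325/em 400 nm) read every 15 s for 20 min. Duplicates; IC50 from vi/vo = 1/(1+[I]/IC50).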

The target of data set [4] is Matrix metalloproteinase-9 (Homo sapiens, UniProt P14780). The data set is described as follows: Inhibition of recombinant human MMP-9 using Mca-Lys-Pro-Leu-Gly-Leu-Dap(Dnp)-Ala-Arg-NH2 as substrate after 3 hrs by fluorometric assay. Summed up:
(§1)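 Pro-MMPs were activated with APMA: MMP-1 2 mM for 2 h, MMP-2 2 mM for 1 h, MMP-9 1 mM for 1 h, all at 37 °C. Final enzyme: MMP-1 2.0 nM, MMP-2 0.56 nM, MMP-9 1.3 nM. Enzyme was preincubated with inhibitor for 3 h at 25 °C in Tris 50 mM pH 7.5, NaCl 150 mM, CaCl2 10 mM, Brij-35 0.05%, DMSO 1%. Substrate final 2 µM. Fluorescence (ex 325/em 400 nm) read every 15 s for 20 min. Duplicates; IC50 from vi/vo = 1/(1+[I]/IC50).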

In data set [5] the target is 72 kDa type IV collagenase (Homo sapiens, UniProt P08253). The data set is described as follows: Inhibition of recombinant human MMP-2 using Mca-Lys-Pro-Leu-Gly-Leu-Dap(Dnp)-Ala-Arg-NH2 as substrate after 3 hrs by fluorometric assay. The method in brief:
as §1

The target of the next data set is T3, Interstitial collagenase (Homo sapiens, UniProt P03956).
T3 sequence (P03956 whole entry): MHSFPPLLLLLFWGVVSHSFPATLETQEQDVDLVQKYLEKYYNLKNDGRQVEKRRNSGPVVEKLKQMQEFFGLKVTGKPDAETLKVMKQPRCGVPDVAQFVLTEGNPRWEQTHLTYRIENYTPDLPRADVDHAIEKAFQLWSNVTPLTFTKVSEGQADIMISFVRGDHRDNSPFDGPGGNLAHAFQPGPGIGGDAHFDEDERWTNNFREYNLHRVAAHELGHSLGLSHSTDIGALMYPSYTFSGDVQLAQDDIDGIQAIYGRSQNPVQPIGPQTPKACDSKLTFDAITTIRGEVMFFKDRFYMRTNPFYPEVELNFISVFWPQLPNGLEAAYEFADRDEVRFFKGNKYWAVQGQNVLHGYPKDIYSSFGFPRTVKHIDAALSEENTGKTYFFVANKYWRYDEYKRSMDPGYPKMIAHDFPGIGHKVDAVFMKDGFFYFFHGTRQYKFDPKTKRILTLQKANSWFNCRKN
Kind of data set: Inhibition of human MMP-1 using Mca-Lys-Pro-Leu-Gly-Leu-Dap(Dnp)-Ala-Arg-NH2 as substrate after 3 hrs by fluorometric assay. Summed up: as §1

The target in data set [6] is T1, Disintegrin and metalloproteinase domain-containing protein 10. Kind of data set: Inhibition of ADAM-10 in human KM-H2 cells assessed as reduction in pervanadate-induced soluble ULBP3 shedding after 24 hrs by ELISA. It is filed as cell-based. The method in brief: (§2)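 Supernatants collected before and after 24 h inhibitor exposure, 10 to 0.1 µM. 100 µM sodium orthovanadate was activated to pervanadate with 100 µM H2O2 and added for 40 min before harvest. Soluble ULBP3 or ALCAM measured by ELISA.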

The target is the same in data set [7]. Kind of data set: Inhibition of ADAM-10 in human KM-H2 cells assessed as reduction in pervanadate-induced soluble MICB shedding after 24 hrs by ELISA. Format: cell-based. Summed up: (§3)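 Supernatants taken from HL cultures before and after 24 h inhibitor exposure, 10 to 0.1 µM. 100 µM sodium orthovanadate was activated to pervanadate with 100 µM H2O2 and added for 40 min before harvest. Soluble MIC-B measured by ELISA against a MIC-B/Fc chimera standard curve. The DMSO+pervanadate supernatant was set as 100% shedding. Triplicate wells, 3 independent experiments.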

Data set [8] deals with T2, Disintegrin and metalloproteinase domain-containing protein 17. The data set is described as follows: Inhibition of ADAM-17 in human KM-H2 cells assessed as reduction in pervanadate-induced soluble ALCAM shedding after 24 hrs by ELISA. It is filed as cell-based. Summed up:
as §2

Data set [9] deals with T1, Disintegrin and metalloproteinase domain-containing protein 10. The data set is described as follows: Inhibition of ADAM-10 in human L428 cells assessed as reduction in pervanadate-induced soluble ULBP3 shedding after 24 hrs by ELISA. Format: cell-based, L-428. The method in brief: as §2
For data set [10] the target is unchanged. Kind of data set: Inhibition of ADAM-10 in human L428 cells assessed as reduction in pervanadate-induced soluble MICB shedding after 24 hrs by ELISA. Format: cell-based, L-428. The method in brief: as §3
Data set [11] concerns the target T2, Disintegrin and metalloproteinase domain-containing protein 17. Kind of data set: Inhibition of ADAM-17 in human L428 cells assessed as reduction in pervanadate-induced soluble ALCAM shedding after 24 hrs by ELISA. It is filed as cell-based, L-428. The method in brief:
as §2

In data set [12] the target is T1, Disintegrin and metalloproteinase domain-containing protein 10. The data set is described as follows: Inhibition of ADAM-10 in human L540 cells assessed as reduction in pervanadate-induced soluble ULBP3 shedding after 24 hrs by ELISA. It is filed as cell-based, L-540. Summed up:
as §2

For data set [13] the target is unchanged. The data set is described as follows: Inhibition of ADAM-10 in human L540 cells assessed as reduction in pervanadate-induced soluble MICB shedding after 24 hrs by ELISA. It is filed as cell-based, L-540. The method in brief: as §3
The nature of data set [14]: Cytotoxicity against human KM-H2 cells assessed as cell viability at 10 uM after 72 to 96 hrs by JC-1 staining-based fluorescence assay. The following applies: read-out: Activity. Summed up:
(§4)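 HL cell lines from DSMZ exposed to inhibitor at 10 µM for 72 and 96 h. Viability read as mitochondrial potential by staining with the dual-emission fluorescent probe JC-1.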

Data set [15] in a line: Cytotoxicity against human L428 cells assessed as cell viability at 10 uM after 72 to 96 hrs by JC-1 staining-based fluorescence assay. On the set-up: species or system L-428. Particulars: read-out: Activity. The method in brief: as §4
Data set [16] is described as follows: Cytotoxicity against human L540 cells assessed as cell viability at 10 uM after 72 to 96 hrs by JC-1 staining-based fluorescence assay. Further details: species or system L-540. The following applies: read-out: Activity. Summed up: as §4

T2 sequence (P78536 whole entry, the tested form may be a part): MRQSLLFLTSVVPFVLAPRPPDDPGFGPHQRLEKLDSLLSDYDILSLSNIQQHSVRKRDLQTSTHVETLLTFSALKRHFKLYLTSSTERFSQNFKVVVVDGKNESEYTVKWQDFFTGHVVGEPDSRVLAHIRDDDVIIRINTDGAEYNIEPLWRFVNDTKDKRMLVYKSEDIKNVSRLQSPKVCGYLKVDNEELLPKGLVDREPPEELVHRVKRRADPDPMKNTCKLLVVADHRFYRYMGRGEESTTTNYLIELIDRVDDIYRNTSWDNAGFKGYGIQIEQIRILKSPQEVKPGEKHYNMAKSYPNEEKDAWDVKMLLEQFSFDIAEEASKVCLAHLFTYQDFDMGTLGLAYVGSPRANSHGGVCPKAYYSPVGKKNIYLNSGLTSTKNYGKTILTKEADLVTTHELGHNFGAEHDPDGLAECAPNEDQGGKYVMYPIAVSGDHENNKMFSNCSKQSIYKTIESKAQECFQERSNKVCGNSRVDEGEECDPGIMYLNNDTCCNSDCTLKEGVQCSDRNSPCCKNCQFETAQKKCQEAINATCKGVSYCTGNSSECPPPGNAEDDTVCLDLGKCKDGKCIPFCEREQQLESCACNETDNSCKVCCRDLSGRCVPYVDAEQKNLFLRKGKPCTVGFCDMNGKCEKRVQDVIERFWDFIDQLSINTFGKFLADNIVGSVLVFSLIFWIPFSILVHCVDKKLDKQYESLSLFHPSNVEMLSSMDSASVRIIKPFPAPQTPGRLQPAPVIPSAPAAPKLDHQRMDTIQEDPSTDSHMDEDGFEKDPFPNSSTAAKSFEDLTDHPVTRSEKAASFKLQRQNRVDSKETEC
Chain of Matrix metalloproteinase-9 (P14780 whole entry): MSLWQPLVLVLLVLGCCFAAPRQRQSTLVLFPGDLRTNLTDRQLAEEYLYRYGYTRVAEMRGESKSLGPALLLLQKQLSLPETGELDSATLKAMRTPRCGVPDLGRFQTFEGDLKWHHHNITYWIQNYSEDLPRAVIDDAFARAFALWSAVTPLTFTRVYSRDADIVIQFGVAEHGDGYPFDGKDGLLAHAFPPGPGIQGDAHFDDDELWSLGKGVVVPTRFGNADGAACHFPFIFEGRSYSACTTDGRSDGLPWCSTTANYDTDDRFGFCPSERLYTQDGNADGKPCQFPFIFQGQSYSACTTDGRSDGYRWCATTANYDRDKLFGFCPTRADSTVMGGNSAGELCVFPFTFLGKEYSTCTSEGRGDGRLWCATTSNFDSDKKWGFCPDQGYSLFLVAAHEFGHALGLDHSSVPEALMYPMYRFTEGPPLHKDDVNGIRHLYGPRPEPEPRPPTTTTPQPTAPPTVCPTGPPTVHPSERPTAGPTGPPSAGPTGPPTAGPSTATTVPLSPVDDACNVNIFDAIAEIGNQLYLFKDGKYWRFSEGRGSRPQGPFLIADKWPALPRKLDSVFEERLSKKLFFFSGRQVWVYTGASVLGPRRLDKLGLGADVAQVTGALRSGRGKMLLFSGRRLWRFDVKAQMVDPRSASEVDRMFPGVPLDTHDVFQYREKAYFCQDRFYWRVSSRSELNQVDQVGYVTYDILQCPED
Chain of 72 kDa type IV collagenase (P08253 whole entry): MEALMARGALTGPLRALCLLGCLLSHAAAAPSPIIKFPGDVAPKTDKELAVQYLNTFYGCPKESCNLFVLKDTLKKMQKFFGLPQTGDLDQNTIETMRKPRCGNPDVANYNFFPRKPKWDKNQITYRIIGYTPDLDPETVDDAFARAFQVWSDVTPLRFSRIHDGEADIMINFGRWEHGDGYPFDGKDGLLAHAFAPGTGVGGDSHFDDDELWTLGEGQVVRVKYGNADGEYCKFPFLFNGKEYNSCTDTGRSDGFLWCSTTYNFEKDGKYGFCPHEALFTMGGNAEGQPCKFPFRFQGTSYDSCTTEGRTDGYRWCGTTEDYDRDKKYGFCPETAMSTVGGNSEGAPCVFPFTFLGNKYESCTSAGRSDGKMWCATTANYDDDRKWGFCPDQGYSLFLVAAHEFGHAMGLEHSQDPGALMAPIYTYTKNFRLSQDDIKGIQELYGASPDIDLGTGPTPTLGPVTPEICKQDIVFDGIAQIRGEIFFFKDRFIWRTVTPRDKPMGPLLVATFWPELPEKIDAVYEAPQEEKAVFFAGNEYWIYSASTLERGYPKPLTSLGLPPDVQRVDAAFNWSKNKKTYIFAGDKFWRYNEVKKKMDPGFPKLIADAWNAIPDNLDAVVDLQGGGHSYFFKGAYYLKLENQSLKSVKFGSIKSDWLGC

As for `CNC(=O)[C@@H](NC(=O)[C@H](CCCc1ccccc1)[C@H](C)N(O)C=O)C(C)(C)C`, the IC50 in data set [1] came out at 0.088 µM; in [2], 0.027 µM; in data set [3] it was 0.86 µM; in data set [4], 0.0051 µM; in data set [5], 0.0021 µM; on Interstitial collagenase, 0.125 µM. Also, the IC50 in data set [6] was determined as 10 µM; in data set [7], 12 µM; in data set [8] it was 10 µM; in [9], 15 µM; in [10], 12 µM; in data set [11], 10 µM. The half-maximal inhibitory concentration (IC50) in data set [12] was 10 µM; in data set [13] it was 12 µM.
Regarding `O=C(NCCC[C@@H](NS(=O)(=O)c1ccc(OCc2cc(Br)cc(Br)c2)cc1)C(=O)NO)OCc1ccccc1`, the viability at 10 µM in [14], in [15] and in [16] was above 96% in each case. Besides, the IC50 in data set [6] was 15 µM; in [7], 15 µM; in data set [8] it was 0.5 µM; in data set [9] it was 10 µM; in data set [10], 15 µM; in [11] it was 0.1 µM. The IC50 in data set [12] is 12 µM; in [13], 15 µM.
On to `Cc1cc(C#N)ccc1N1CCN(S(=O)(=O)N[C@H](CCCNC(=O)OCc2ccccc2)C(=O)NO)CC1`, for which the IC50 was 50 µM in data set [1]; 0.0092 µM in [2]; 0.09 µM in data set [3]; 4.5 µM in data set [4]; 0.37 µM in data set [5]; above 200 µM against Interstitial collagenase. Moreover, the IC50 stood at 10 µM in [6]; 7 µM in data set [7]; 1 µM in data set [8]; 10 µM in data set [9]; 7 µM in [10]; 1 µM in data set [11]. The IC50 was 10 µM in data set [12] and 12 µM in data set [13]. The viability at 10 µM in [14], in [15] and in data set [16] was above 96% in each case.
For `Cc1cc(C#N)ccc1N1CCN(S(=O)(=O)N2CSC[C@@H]2C(=O)NO)CC1`, the IC50 amounted to 100 µM in data set [1]; 0.04 µM in data set [2]; 1.5 µM in [3]; 24 µM in data set [4]; 5.4 µM in [5]; 346 µM on Interstitial collagenase. For the same molecule, the IC50 in [6] was 7 µM; in data set [7] it was 5 µM; in data set [8], 10 µM; in data set [9], 5 µM; in data set [10], 5 µM; in [11] it was 12 µM. Further, the IC50 in [12] and in data set [13] was 7 µM each time. The viability at 10 µM in [14], in [15] and in data set [16] was above 96% in each case.

The record behind these values is ChEMBL document CHEMBL3769331, “Discovery of a new selective inhibitor of A Disintegrin And Metalloprotease 10 (ADAM-10) able to reduce the shedding of NKG2D ligands in Hodgkin's lymphoma cell models” (Eur J Med Chem, 2016).
